Experiment [1] deals with HCC 2998. As to the kind of experiment: Antiproliferative activity against human HCC2998 cells assessed as growth inhibition after 48 hrs by XTT assay. In kind it is functional, cell-based. (In general: Formazan colour is commonly taken as a measure of viable cells.)
Experiment [2] is described as follows: Antiproliferative activity against human NCI60 cells assessed as growth inhibition after 48 hrs by XTT assay. In kind it is functional. Conditions: NCI60, 48 h.
Experiment [3] relates to HT-29. The experiment can be described thus: Antiproliferative activity against human HT-29 cells assessed as growth inhibition after 48 hrs by XTT assay. In kind it is functional, cell-based.
In experiment [4] the test system is SW-620. The experiment can be described thus: Antiproliferative activity against human SW620 cells assessed as growth inhibition after 48 hrs by XTT assay. The experiment is classed as functional, cell-based.
For experiment [5], the system named is HCT-15. As to the kind of experiment: Antiproliferative activity against human HCT15 cells assessed as growth inhibition after 48 hrs by XTT assay. The experiment is classed as functional, cell-based.
Experiment [6] concerns KM12. The experiment can be described thus: Antiproliferative activity against human KM12 cells assessed as growth inhibition after 48 hrs by XTT assay. In kind it is functional, cell-based. In a few lines:
(§1)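 Cells were seeded into 384-well plates (COLO205 at […] cells/well, KM12 at 2.5×10^5 cells/well) and preincubated for 24 h. DMSO samples were diluted 1:25 in medium, then given five 2:1 serial dilutions and tested in duplicate (0.4% final DMSO). Exposure was 48 h at 37 °C. XTT was then added, and formazan was read after 4 h at 450 nm against a 650 nm reference.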

Experiment [7] relates to COLO 205. As to the kind of experiment: Antiproliferative activity against human COLO205 cells assessed as growth inhibition after 48 hrs by XTT assay. In kind it is functional, cell-based. In a few lines:
as §1

The test system of experiment [8] is HCT-116. As to the kind of experiment: Antiproliferative activity against human HCT116 cells assessed as growth inhibition after 48 hrs by XTT assay. In kind it is functional, cell-based.

Active and inactive are the calls of the source. The rule behind the calls is not given here.

The GI50 is the concentration giving 50% growth inhibition. With `CC(C)=C1CCNC1C[C@@H](C)[C@H]1CC[C@H]2C3=CC[C@H]4C[C@H](N)CC[C@]4(C)[C@H]3CC[C@]12C` (stereo partly drawn), the “growth inhibition (GI)” value in experiment [1], in experiment [3], in experiment [4], in experiment [5], in experiment [6] and in experiment [7] was “Active” each time. The “growth inhibition (GI)” value in experiment [8] is “Active”. In addition, the GI50 in experiment [2] was 11.5 µM.
Turning to `CC(=O)O[C@H]1[C@H](N)CC[C@]2(C)[C@H]3CC[C@]4(C)[C@@H]([C@H](C)CC5NCCC5=C(C)C)CC[C@H]4C3=CC[C@@H]12` (stereo partly drawn), the “growth inhibition (GI)” value in experiment [1], in experiment [3], in experiment [4], in experiment [5], in experiment [6] and in experiment [7] was “Active” in each case. In addition, the “growth inhibition (GI)” value in experiment [8] was “Active”. Moreover, the GI50 in experiment [2] stood at 2.4 µM.
As to `CC(C)C1CCN(C)C1C[C@@H](C)[C@H]1CC[C@H]2C3=CC[C@H]4[C@H](N)C=CC[C@]4(C)[C@H]3CC[C@]12C` (stereo partly drawn), the “growth inhibition (GI)” value in experiment [1], in experiment [3], in experiment [4], in experiment [5], in experiment [6] and in experiment [7] was “Active” in each case. Besides, in experiment [8], the “growth inhibition (GI)” value was “Active”.

The values are drawn from ChEMBL document CHEMBL3351691, “Steroidal alkaloids from the marine sponge Corticium niger that inhibit growth of human colon carcinoma cells” (2014).
